In ChEMBL document CHEMBL5715938, “The protein kinase Cbeta-selective inhibitor, Enzastaurin (LY317615.HCl), suppresses signaling through the AKT pathway, induces apoptosis, and suppresses growth of human colon cancer and glioblastoma xenografts” (Cancer Res, 2005) one finds inhibition data, which are given here for one compound.

Structures are written as SMILES. The source made the active and inactive calls. The rule behind the calls is not given here.

The target in this test is Glycogen synthase kinase-3 beta (Homo sapiens) (UniProt P49841). Nature of the test: Inhibition of GSK3beta phosphorylation at serine 9 residue in human HCT-116 cells at 1 micromol/L by Western blotting analysis. Type of test: cell-based. The note with it: dose 1.0 µmol/L, time <= 4.0 hrs. Summed up: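 Cultured tumor cells treated with 1 μmol/L drug; lysates in cell extraction buffer with protease inhibitors, western blotted with phospho-specific antibodies (pGSK3β Ser9, pAKT Thr308, phospho-ERK) alongside total GSK3β/AKT.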
Glycogen synthase kinase-3 beta (Homo sapiens), sequence (P49841 whole entry, looked up): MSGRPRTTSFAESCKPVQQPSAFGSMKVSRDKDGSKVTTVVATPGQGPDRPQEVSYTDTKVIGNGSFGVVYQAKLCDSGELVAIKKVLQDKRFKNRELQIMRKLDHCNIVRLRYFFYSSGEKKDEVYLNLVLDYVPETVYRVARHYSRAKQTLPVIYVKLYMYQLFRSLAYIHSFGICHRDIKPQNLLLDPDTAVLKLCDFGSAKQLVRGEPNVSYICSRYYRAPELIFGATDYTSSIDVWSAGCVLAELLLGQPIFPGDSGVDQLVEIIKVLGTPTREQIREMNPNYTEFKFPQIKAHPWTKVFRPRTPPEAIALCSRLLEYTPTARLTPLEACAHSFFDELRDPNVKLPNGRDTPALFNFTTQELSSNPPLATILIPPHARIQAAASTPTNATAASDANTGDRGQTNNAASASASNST
In general terms: In western blotting, separated proteins are transferred to a membrane and probed.

On to `CO[C@@H]1[C@H](N(C)C(=O)c2ccccc2)C[C@H]2O[C@]1(C)n1c3ccccc3c3c4c(c5c6ccccc6n2c5c31)C(=O)NC4`, for which the inhibition entry is “Active”.
